Assay outcomes deposited in PubChem BioAssay by several laboratories.
UPR XBP1 act – activators of adaptive arm of unfolded protein response (XBP1) | CHO-XBP1 luciferase reporter, IRE1-XBP1 UPR activation, luminescence; percent of tunicamycin response, DMSO as zero | activation, % at 20 µM | 330,000 compounds, 0.33% hits | AID 463104;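 active = versus positive control, 20 µM dose yields 30% or more activation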
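Material: CHO-XBP1 cells stably carrying IRE1-XBP1-driven luciferase reporter / Amount: 1000 cells per well / Compound: 20 µM, 1% DMSO / Times: 6 h treatment, 37 °C / Detection: luciferase luminescence / Measure: % activation of reporter signal versus tunicamycin and DMSO controls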
Mdm2 ligase inh – blocks human Mdm2 ubiquitin ligase activity. cell-based MDM2 ubiquitination luciferase reporter, 2 h; 0 = plate control, 100 = twice control, blank-subtracted. 210,000 compounds, 0.11% hits. signal enhancement, % at 5 µM. Q00987;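 active = signal enhancement of 30% or more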;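 also: luminescence tracks abundance of the self-degrading MDM2-luciferase fusion protein; higher signal means inhibition of MDM2 E3 ligase activity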
Target sequence (Q00987 whole entry, looked up, the tested form may be a part): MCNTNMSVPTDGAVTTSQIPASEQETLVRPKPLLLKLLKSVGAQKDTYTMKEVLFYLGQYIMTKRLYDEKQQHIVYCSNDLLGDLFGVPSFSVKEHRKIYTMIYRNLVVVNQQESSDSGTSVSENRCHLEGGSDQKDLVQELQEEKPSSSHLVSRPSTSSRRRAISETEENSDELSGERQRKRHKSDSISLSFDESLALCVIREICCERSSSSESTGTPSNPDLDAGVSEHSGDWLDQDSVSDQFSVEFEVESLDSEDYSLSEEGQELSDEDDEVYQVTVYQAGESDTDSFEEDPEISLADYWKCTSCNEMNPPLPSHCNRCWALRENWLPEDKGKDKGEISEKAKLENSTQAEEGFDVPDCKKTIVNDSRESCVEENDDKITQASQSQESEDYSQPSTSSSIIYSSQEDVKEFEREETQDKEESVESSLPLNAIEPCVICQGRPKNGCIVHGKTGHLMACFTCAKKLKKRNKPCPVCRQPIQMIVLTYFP
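system = mammalian cells stably expressing self-ubiquitinating, self-degrading MDM2 E3–luciferase fusion | quantity = 2000 cells per well seeded | incubation = 4 h cell settling then 2 h compound exposure, 37 °C | signal = SteadyLite luminescence, 15 min reagent step | benchmarks = plate control and blank wells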
Beta2AR agonist – human beta-2 adrenergic receptor agonism by FAP; Am2.2-beta2AR cells, FAP receptor internalization, flow cytometry; response, % (no concentration beside the values); 340,000 compounds, 0.43% hits; AID 504454;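 active = response above a set limit, near 3 SD of response in nonfluorescent compounds, cut at about 42% in these data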
Dynein cargo inh – blocks dynein driven cargo transport along microtubules; 220,000 compounds, 0.47% hits; 3617.4 mouse cells, GR-EGFP nuclear translocation imaging; test concentration mostly 20 µM; stimulated with dexamethasone, 1 µM; hits give low values; z-score, hits read low;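 active = plate z-score of nuclear minus cytoplasmic receptor signal below a set negative limit, without overly bright fluorescence or cell loss, cut at about -3.5 in these data, passing the limit was not always enough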;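 also: z-score of nuclear minus cytoplasmic ring GR-EGFP intensity difference per well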
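Buffer or medium: tet-free medium with charcoal-stripped serum / Also added: dexamethasone agonist, 1.0 µM final, for 30 min / Timing: induction 48 h, compound 1 h, agonist 30 min / Measured by: high-content fluorescence imaging after fixation / Read-out: nuclear-to-cytoplasmic GR-EGFP distribution per well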
CHOP UPR activ – apoptotic UPR (CHOP) activation; activation, % at 10 µM; CHO-CHOP luciferase reporter, luminescence; percent of tunicamycin response over DMSO baseline; 330,000 compounds, 0.34% hits;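 active = at 10 µM dose, activation of 40% or more, normalized to positive control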
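Assay system: CHO-CHOP cells, stable luciferase reporter of PERK-eIF2a-CHOP signalling / Buffer or medium: F12 plus 10% serum / Compound dosing: one dose, 10 µM in 0.5% DMSO / Times: 6 h compound treatment, 37 °C / Technique: luciferase luminescence / Read-out: % reporter activation, DMSO baseline versus tunicamycin full activation / Benchmarks: tunicamycin and DMSO controls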
Mdm2 MdmX PPI – inhibitors of human Mdm2/MdmX interaction; SaOS-2 split-luciferase Mdm2/MdmX complementation, luminescence; inhibition, % at 8 µM; AID 485346; O15151+Q00987; 330,000 compounds, 3% hits;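 active = inhibition of at least 50% at 8 µM in the primary screen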
Dynein inh conf – dynein cargo transport inhibition, confirmation; AID 463116; 3617.4 GR-EGFP nuclear translocation imaging, dexamethasone-induced; calls only at 20 µM; shares compounds with Dynein cargo inh; 1,000 compounds, 69% hits;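 active = inhibition of receptor movement into the nucleus at or above a set limit in both runs, with normal cell brightness and cell count; inconclusive = limit reached in only one run, brightness and count normal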;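 also: dexamethasone at 1 µM final in well for 30 min; nuclear minus cytoplasmic GR-EGFP mean intensity difference in channel 2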
UPR CHOP confirm – confirmation of apoptotic unfolded protein response (CHOP) activators. AID 463112. CHO-CHOP cells, CHOP-luciferase reporter luminescence; percent of tunicamycin response, DMSO as zero. shares compounds with CHOP UPR activ. activation, % at 10 µM. 1,000 compounds, 64% hits; in the data active = activation above about 33%
UPR XBP1 confirm – adaptive UPR (XBP1) activation, confirmed; shares compounds with UPR XBP1 act; CHO-XBP1 IRE1-XBP1 luciferase reporter, luminescence; activation, % at 20 µM; 1,000 compounds, 63% hits;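 active = reporter signal at least 30% of the positive control's activation in two or more of four replicate wells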
Mdm2-MdmX conf – confirmation of human Mdm2/MdmX interaction inhibitors; shares compounds with Mdm2 MdmX PPI; Mdm2-MdmX binding, luminescent assay; inhibition, % at 8 µM; 10,000 compounds, 55% hits; in the data active = inhibition above about 40%
FLuc counter – full-length luciferase inhibition in Mdm2/MdmX counter-screen; shares compounds with Mdm2 MdmX PPI; SaOS-2 full-length luciferase counterscreen, luminescence; inhibition, % at 8 µM; 6,200 compounds, 77% hits;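 active = mean inhibition at 8 µM reaching about 37%, which flags the compound as non-specific, limit read from the data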;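 also: p53-null SaOS-2 cells with luciferase driven by a doxycycline-inducible promoter; compound on cells about two nights before reading with doxycycline added after day one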
A number is an active result; i = inactive; ? = inconclusive; nt = no result shown; + = active, no number. Most compounds without a hit are left out; they make up all but 3.7% or so of the library.

SMILES | UPR XBP1 act | Mdm2 ligase inh | Beta2AR agonist | Dynein cargo inh | CHOP UPR activ | Mdm2 MdmX PPI | Dynein inh conf | Mdm2-MdmX conf | FLuc counter | others
Cc1cc(-n2c(C)cc(C(=O)CCl)c2C)no1 | i | i | 65 | -7.3 | 171 | 79 | + | 67 | 87 | UPR CHOP confirm=263
CC(=O)NC(CC(=O)NC1CCCc2ccccc21)c1ccccc1 (stereo unspecified) | i | nt | i | nt | i | i | nt | nt | nt
NC(=O)N/N=C/c1c(Sc2nnnn2-c2ccccc2)nc2ccccn2c1=O | i | i | i | -5.3 | i | 62 | i | 50 | i
COc1cc(C)c(CN2CCC(Oc3ccc(C(=O)N4CCCC4)cc3)CC2)cc1C | i | nt | i | nt | i | i | nt | nt | nt
CCOC(=O)c1c(C)oc2c1c(C(c1cccnc1)N1CCOCC1)c(O)c1ccccc12 (stereo unspecified) | i | i | i | -3.7 | 70 | 76 | ? | i | nt | UPR CHOP confirm=134
CCCn1nc([N+](=O)[O-])c(C(C#N)c2nc3ccccc3s2)c(Cl)c1=O (stereo unspecified) | i | i | i | -5.1 | i | 80 | + | 74 | 57
Cc1cc(C)nc(SCC(=O)NC2CCCCC2C)n1 (stereo unspecified) | i | nt | i | nt | i | i | nt | nt | nt
O=C(NCc1cccnc1)/C(=C\c1ccc(-c2ccc(Br)cc2)o1)S(=O)(=O)c1ccccc1 | i | i | i | -4.6 | 83 | 96 | + | 99 | 51 | UPR CHOP confirm=52
O=C(NCCCN1CCCCCC1)c1ccc2c(Cl)c3c(nc2c1)CCCC3 | i | i | i | -3.7 | i | 59 | + | i | nt
Cc1ccccc1-n1c(SCC(=O)N/N=C/c2c(C)nn(-c3ccccc3)c2C)nc2ccccc2c1=O | i | nt | i | i | i | i | nt | nt | nt
CC1=NN(c2cccc(C(=O)O)c2)C(=O)/C1=C\C=C/c1ccccc1 | i | 31 | nt | -5.6 | 95 | 65 | + | i | nt | UPR CHOP confirm=130
CC1CCN(CCCNC(=O)c2ccc3c(Cl)c4c(nc3c2)CCCC4)CC1 | i | nt | i | -5 | i | 79 | + | 68 | i
CCC(=O)N(Cc1cc2ccc(C)cc2[nH]c1=O)c1ccccc1OC | i | nt | i | nt | i | i | nt | nt | nt
CS(=O)(=O)Nc1ccc(C(=O)NC2CCCCC2)cc1 | i | i | i | i | i | i | nt | nt | nt
CCOC(=O)c1c(C)sc2c1N(C(=O)CCl)c1cc(Cl)ccc1S2 | i | i | i | -4 | i | 100 | + | 77 | 47
O=C(NCc1cccnc1)/C(=C/c1ccc(-c2ccc(Cl)cc2)o1)S(=O)(=O)c1ccccc1 | i | i | 108 | -5.3 | 136 | 82 | + | 100 | 52 | UPR CHOP confirm=91
COc1ccc2c(c1)c1ccc3c(c1n2C)C(=O)C=CC3=O | i | i | 96 | -5.8 | i | 93 | + | 74 | 58
CCOC(=O)C1CCN(S(=O)(=O)c2ccc3c(c2)NC(=O)C(C)S3)CC1 (stereo unspecified) | i | nt | i | nt | i | i | nt | nt | nt
CN(C)CCNC(=O)c1ccc(Cl)s1 | i | i | i | i | i | i | nt | nt | nt
Cc1ccc(N=Nc2ccc(O)c3ncccc23)cc1 | nt | i | i | i | nt | nt | nt | nt | nt
COc1ccc(-n2c(C)cc(C(=O)CCl)c2C)cc1 | 42 | i | i | -3.8 | 564 | 100 | + | 61 | 49 | UPR CHOP confirm=417;UPR XBP1 confirm=31
CS(=O)(=O)c1ccc(C(=O)OCc2nnc(-c3ccc(Cl)cc3)o2)cc1[N+](=O)[O-] | i | i | 93 | -5.6 | i | 96 | + | 60 | i
CN(Cc1ccc(Cl)s1)C(=O)CCl | i | i | i | -5.7 | i | 54 | + | 41 | 52
Cc1ccc(S(=O)(=O)N[C@@H](Cc2ccccc2)C(=O)CCl)cc1 | i | nt | 53 | -4.5 | i | 80 | i | i | 63
CC1Cc2cc(/C(O)=C3/C(=O)C(=O)N(CCCN4CCOCC4)C3c3ccc(C(C)C)cc3)ccc2O1 (stereo unspecified) | i | nt | i | nt | i | i | nt | nt | nt
SMILES | UPR XBP1 act | Mdm2 ligase inh | Beta2AR agonist | Dynein cargo inh | CHOP UPR activ | Mdm2 MdmX PPI | Dynein inh conf | Mdm2-MdmX conf | FLuc counter | others
Cc1cccc(NC(=O)Cn2c(O)c(N=NC(N)=S)c3ccccc32)c1 | i | nt | i | i | i | i | nt | nt | nt
COCc1cc(CN2CCCC2)c(O)c2ncccc12 | i | i | i | i | i | i | nt | nt | nt
O=C(Nc1ccccc1)OCCOc1ccc(Cl)cc1Cl | nt | nt | i | nt | nt | nt | nt | nt | nt
COc1cc(/C=C(\C(=O)O)c2ccc(S(=O)(=O)N3CCCC3)s2)ccc1OCCC(C)C | nt | nt | i | nt | nt | nt | nt | nt | nt
Cc1ccc(Nc2nnc(SC3CCOC3=O)s2)cc1 (stereo unspecified) | i | i | i | i | i | i | nt | nt | nt
Nc1c(C(=O)c2ccccc2)sc2nsc(SCCN3CCCC3)c12 | i | i | i | i | i | i | i | nt | nt
CN(C(=O)CCS(=O)(=O)c1ccc2c(c1)oc(=O)n2C)C1CCCCC1 | i | nt | i | nt | i | i | nt | nt | nt
O=C(/C=C/NCc1cccnc1)c1ccc(-c2ccccc2)cc1 | i | nt | i | nt | i | i | nt | nt | nt
NS(=O)(=O)c1cccc(NC(=O)CSc2n[nH]c(-c3ccccc3Br)n2)c1 | nt | nt | i | nt | nt | nt | nt | nt | nt
O=C(OCN1C(=O)c2ccccc2C1=O)c1cc(S(=O)(=O)N2CCOCC2)ccc1F | i | nt | i | nt | i | i | nt | nt | nt
COc1ccccc1N1CCN(C(=O)c2cc(-c3ccc(F)cc3)[nH]c2C)CC1 | i | nt | i | nt | i | i | nt | nt | nt
O=C(Nc1ccc(Cl)cc1)/C(=C/c1cccc(O)c1)c1nc2ccccc2s1 | i | i | i | -6 | 114 | 100 | + | 100 | 51 | UPR CHOP confirm=62
Cc1cc(Sc2ncnc(N)c2[N+](=O)[O-])ncn1 | i | i | i | -5.7 | i | 93 | + | i | nt
CC1CCN(C2=NC(=O)/C(=C/c3ccccc3F)S2)CC1 | i | nt | i | nt | i | i | nt | nt | nt
O=C(NCCC1=CCCCC1)c1coc(=O)c(Br)c1 | i | i | i | -6 | i | 84 | ? | i | i
